Read-outs that look alike come from different tables or passages of the source. Each block holds one compound with its values, some of them ahead of it.
What was measured:
[1] = tested on: ileum of TgCYP3A4/hPXR mice; test: In situ intestinal perfusion with mesenteric blood sampling, TgCYP3A4/hPXR mice; format: in vivo, mouse; details: for increase in intestinal permeability for darunavir: GF120918 4 μM in perfusate
[2] = format: in vivo, mouse
Summary of the method: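 An ileal segment of 2–3 cm was perfused open-loop at 0.2 ml/min, with or without GF120918 (4 μM) in the perfusate. Collected mesenteric blood was analysed by C18 HPLC with fluorescence detection (ex 268/em 347 nm). Metabolite is expressed relative to parent drug.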

[3] = concomitant administration of sulforaphane, humans; cited from earlier work

SMILES: COc1cc2c(cc1OC)CN(CCc1ccc(NC(=O)c3cccc4c(=O)c5cccc(OC)c5[nH]c34)cc1)CC2 [GF120918, N-(4-[2-(1,2,3,4-tetrahydro-6,7-dimethoxy-2-isoquinolinyl)ethyl]-phenyl)-9,10-dihydro-5-methoxy-9-oxo-4-acridine carboxamide]
increase in intestinal permeability for darunavir ([1]; TgCYP3A4/hPXR mice not treated with rifampicin, darunavir 100 μM in FaSSIF, p < 0.05): 56%
increase in intestinal permeability for darunavir ([1]; rifampicin-treated TgCYP3A4/hPXR mice (10 mg/kg, 3 days), p<0.05): 400%

concentration of R426857 relative to darunavir in mesenteric blood ([2]; TgCYP3A4/hPXR mice, perfusion without GF120918): less than 0.8%
relative amount of R426857 to darunavir in mesenteric blood ([2]; perfused with GF120918, rifampicin-treated TgCYP3A4/hPXR mice): 3.1%
relative amount of R426857 to darunavir in mesenteric blood ([2]; perfused with GF120918, untreated TgCYP3A4/hPXR mice): 1.6%
SMILES: CC(C)(O)CN(C[C@@H](O)[C@H](Cc1ccccc1)NC(=O)O[C@H]1CO[C@H]2OCC[C@H]21)S(=O)(=O)c1ccc(N)cc1 [R426857]

effect on intestinal permeability for darunavir ([1]; rifampicin-treated TgCYP3A4/hPXR mice, aminobenzotriazole 100 μM in perfusate): did not increase
SMILES: Nn1nnc2ccccc21 [aminobenzotriazole]

SMILES: C[S+]([O-])CCCCN=C=S (stereo not shown) [sulforaphane]
effect on rifampicin-caused decrease of midazolam AUC [3]: did not reduce
